Assay results as given in paper PMC8201661 (Cell chemical biology, 2020).

Columns and labels:
[1] = test system: RPMI 8226 cells; test: Cell toxicity, WST-1 assay, RPMI 8226; format: cell-based; settings: Homo sapiens, RPMI-8226, 48 h, read-out: EC50 cytotoxicity, RPMI 8226
[2] = test system: RPMI 8226 cells; test: Western blot for mono-/poly-Ub and PARP-1; format: cell-based, human; settings: RPMI 8226 cells treated with various concentrations for 6 h
Method in brief: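 RPMI 8226 cells (1,000,000/well) given a range of test-compound concentrations (1000x DMSO stock) or DMSO for 6 h. Lysis in RIPA with protease inhibitors (5 min, ice), then sonication and clearing at 17000 x g. Protein by BCA. After SDS-PAGE and PVDF wet transfer, membranes blocked in 5% milk/TBST and probed for PARP-1 (1:1,000 in 5% BSA/TBST), mono/poly-ubiquitin and α-tubulin as loading control.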

[3] = test system: MM1.R cells; test: Cell toxicity, WST-1 assay, MM1.R; format: cell-based; settings: Homo sapiens, MM.1R, 48 h, read-out: EC50 cytotoxicity, MM1.R
Method in brief: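 MM1.R cells grown in RPMI-1640 with 10% FBS, non-essential amino acids and penicillin/streptomycin at 37 °C, 5% CO2. Cells exposed to a range of test-compound concentrations for 24 h or 48 h. Viability read by WST-1 per manufacturer's protocol as values relative to control, n = 3. EC50 fitted from concentration–response.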

[4] = test system: 20S proteasome subunits PSMB5, PSMB10, PSMA5, PSMB1, and PSMB2; test: In situ competitive LC-MS/MS pull-down with probe 20; format: cell-based, human; settings: RPMI 8226 cells, 100 nM 1 for 6 hours, then 10 μM 20; LFQ, n = 6
Method in brief: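 RPMI 8226 cells grown to confluence, then given fresh medium with 100 nM test compound (1000x DMSO stock) or DMSO for 6 h. Washed cells were sonicated in PBS. Lysate (2.32 mg/mL) got 10 μM alkyne probe, 1 h r.t. CuAAC used 30 μM biotin azide, 1 mM TCEP, 100 μM TBTA and 1 mM CuSO4 (1 h), then streptavidin enrichment and on-bead TCEP/iodoacetamide treatment. Trypsin digest, LC-MS/MS, LFQ ratios; n = 6 (3 biological × 2 technical).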

[5] = test system: MM1.R; settings: read-out: Previously reported cytotoxicity, MM1.R; ref Hideshima et al., 2001; cited from earlier work
[6] = test system: RPMI 8226; settings: cited from earlier work

## CC(C)CCCCC/C=C/C=C/C(=O)N[C@H](C(=O)N[C@H]1C[C@@H](O)CCNC(=O)/C=C/[C@H](C)NC1=O)[C@@H](C)O [Compound 1, (2E,4E)-N-((2S,3R)-3-hydroxy-1-(((5S,8S,10S,E)-10-hydroxy-5-methyl-2,7-dioxo-1,6-diazacyclododec-3-en-8-yl)amino)-1-oxobutan-2-yl)-11-methyldodeca-2,4-dienamide]
[1]
  EC50: 0.031 µM
[2]
  PARP-1 Western blot (apoptosis marker): PARP-1 cleavage
  Ubiquitinated proteins (mono-/poly-ubiquitin Western blot): concentration-dependent increase in ubiquitinated proteins
[3]
  EC50: 0.023 µM
[4]
  Competition of 20-enriched PSMB5, PSMB10, PSMA5, PSMB1 and PSMB2: > 50%

## CC(C)C[C@H](NC(=O)[C@H](Cc1ccccc1)NC(=O)c1cnccn1)B(O)O [bortezomib]
[5]
  EC50: 0.003 µM

## CC(C)C[C@H](NC(=O)[C@H](CCc1ccccc1)NC(=O)CN1CCOCC1)C(=O)N[C@@H](Cc1ccccc1)C(=O)N[C@@H](CC(C)C)C(=O)[C@@]1(C)CO1 [carfilzomib]
[6]
  EC50: 0.005 µM
